Measurements: ChEMBL document CHEMBL4732237, “Discovery of 4-alkoxy-2-aryl-6,7-dimethoxyquinolines as a new class of topoisomerase I inhibitors endowed with potent in vitro anticancer activity” (2021)

Key:
Assay type in all cases: functional
Conditions in all cases: read-out: GI
NCI-H226 = assay: Growth inhibition of human NCI-H226 cells at 10 uM incubated for 48 hrs by sulforhodamine B assay relative to control
Method in brief: (§1)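 NCI one-dose screen. Cells grown in RPMI 1640 with 5% FBS and 2 mM L-glutamine, plated and incubated 24 h at 37 °C, 5% CO2. DMSO-dissolved drug added, then 48 h further incubation. Adherent cells fixed with cold TCA, suspension cells fixed after settling. Stained with 0.4% SRB, absorbance read at 515 nm. Reported as percent growth relative to no-drug control and time-zero cell number.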

NCI-H23 = assay: Growth inhibition of human NCI-H23 cells at 10 uM incubated for 48 hrs by sulforhodamine B assay relative to control; method in brief: as §1
MCF7 = assay: Growth inhibition of human MCF7 cells at 10 uM incubated for 48 hrs by sulforhodamine B assay relative to control
Method in brief: (§2)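 NCI-60 single-dose screen. Cells were grown in RPMI 1640 with 5% FBS and 2 mM L-glutamine and plated 24 h before drug addition. Compound was added at one concentration in DMSO-derived medium and incubated for 48 h at 37 °C in 5% CO2. Read-out was SRB protein stain at 515 nm. Result is percent growth versus the no-drug control and the time-zero cell count; values below 0 indicate lethality.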

MOLT-4 = assay: Growth inhibition of human MOLT-4 cells at 10 uM incubated for 48 hrs by sulforhodamine B assay relative to control; method in brief: as §1
A498 = assay: Growth inhibition of human A498 cells at 10 uM incubated for 48 hrs by sulforhodamine B assay relative to control
Method in brief: (§3)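 NCI one-dose screen across a 59-line panel. Cells were grown in RPMI 1640 with 5% FBS and 2 mM L-glutamine, plated and pre-incubated 24 h, then exposed to drug for 48 h at 37 °C, 5% CO2. Adherent cells were fixed with cold TCA (10% final), stained with 0.4% SRB in 1% acetic acid and read at 515 nm. Result is percent growth relative to no-drug control and time-zero cell count.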

UACC-257 = assay: Growth inhibition of human UACC-257 cells at 10 uM incubated for 48 hrs by sulforhodamine B assay relative to control; method in brief: as §3
HOP-92 = assay: Growth inhibition of human HOP-92 cells at 10 uM incubated for 48 hrs by sulforhodamine B assay relative to control; method in brief: as §2
SF-268 = assay: Growth inhibition of human SF-268 cells at 10 uM incubated for 48 hrs by sulforhodamine B assay relative to control; method in brief: as §1
SK-MEL-28 = assay: Growth inhibition of human SK-MEL-28 cells at 10 uM incubated for 48 hrs by sulforhodamine B assay relative to control; method in brief: as §1
SK-MEL-5 = assay: Growth inhibition of human SK-MEL-5 cells at 10 uM incubated for 48 hrs by sulforhodamine B assay relative to control; method in brief: as §1
KM12 = assay: Growth inhibition of human KM12 cells at 10 uM incubated for 48 hrs by sulforhodamine B assay relative to control; method in brief: as §2
MDA-MB-231 = assay: Growth inhibition of human MDA-MB-231 cells at 10 uM incubated for 48 hrs by sulforhodamine B assay relative to control; method in brief: as §2
NCI-H460 = assay: Growth inhibition of human NCI-H460 cells at 10 uM incubated for 48 hrs by sulforhodamine B assay relative to control; method in brief: as §1
EKVX = assay: Growth inhibition of human EKVX cells at 10 uM incubated for 48 hrs by sulforhodamine B assay relative to control; method in brief: as §2
BT-549 = assay: Growth inhibition of human BT-549 cells at 10 uM incubated for 48 hrs by sulforhodamine B assay relative to control; method in brief: as §2
Hs-578T = assay: Growth inhibition of human HS-578T cells at 10 uM incubated for 48 hrs by sulforhodamine B assay relative to control; method in brief: as §2
SW-620 = assay: Growth inhibition of human SW-620 cells at 10 uM incubated for 48 hrs by sulforhodamine B assay relative to control; method in brief: as §3
MDA-MB-468 = assay: Growth inhibition of human MDA-MB-468 cells at 10 uM incubated for 48 hrs by sulforhodamine B assay relative to control; method in brief: as §2
IGROV-1 = assay: Growth inhibition of human IGROV-1 cells at 10 uM incubated for 48 hrs by sulforhodamine B assay relative to control; method in brief: as §2
MDA-MB-435 = assay: Growth inhibition of human MDA-MB-435 cells at 10 uM incubated for 48 hrs by sulforhodamine B assay relative to control; method in brief: as §2
NCI-H522 = assay: Growth inhibition of human NCI-H522 cells at 10 uM incubated for 48 hrs by sulforhodamine B assay relative to control; method in brief: as §1
PC-3 = assay: Growth inhibition of human PC-3 cells at 10 uM incubated for 48 hrs by sulforhodamine B assay relative to control; method in brief: as §1
NCI/ADR-RES = assay: Growth inhibition of human NCI/ADR-RES cells at 10 uM incubated for 48 hrs by sulforhodamine B assay relative to control; method in brief: as §1
COLO 205 = assay: Growth inhibition of human COLO 205 cells at 10 uM incubated for 48 hrs by sulforhodamine B assay relative to control; method in brief: as §2
SK-MEL-2 = assay: Growth inhibition of human SK-MEL-2 cells at 10 uM incubated for 48 hrs by sulforhodamine B assay relative to control; method in brief: as §1
SF-539 = assay: Growth inhibition of human SF-539 cells at 10 uM incubated for 48 hrs by sulforhodamine B assay relative to control; method in brief: as §1
Malme-3M = assay: Growth inhibition of human Malme-3M cells at 10 uM incubated for 48 hrs by sulforhodamine B assay relative to control; method in brief: as §1
HOP-62 = assay: Growth inhibition of human HOP-62 cells at 10 uM incubated for 48 hrs by sulforhodamine B assay relative to control; method in brief: as §2
HL-60(TB) = assay: Growth inhibition of human HL-60(TB) cells at 10 uM incubated for 48 hrs by sulforhodamine B assay relative to control
Method in brief: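 NCI-60 one-dose screen: same culture, 48 h drug exposure and SRB read-out. Reported as percent growth relative to no-drug control and to time-zero cell number; 0–100 means growth inhibition, below 0 means lethality.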

OVCAR-4 = assay: Growth inhibition of human OVCAR-4 cells at 10 uM incubated for 48 hrs by sulforhodamine B assay relative to control; method in brief: as §1
NCI-H322M = assay: Growth inhibition of human NCI-H322M cells at 10 uM incubated for 48 hrs by sulforhodamine B assay relative to control; method in brief: as §1
U-251 = assay: Growth inhibition of human U-251 cells at 10 uM incubated for 48 hrs by sulforhodamine B assay relative to control; method in brief: as §3
SN12C = assay: Growth inhibition of human SN12C cells at 10 uM incubated for 48 hrs by sulforhodamine B assay relative to control; method in brief: as §1
T47D = assay: Growth inhibition of human T47D cells at 10 uM incubated for 48 hrs by sulforhodamine B assay relative to control; method in brief: as §3
SNB-19 = assay: Growth inhibition of human SNB-19 cells at 10 uM incubated for 48 hrs by sulforhodamine B assay relative to control; method in brief: as §1

| SMILES | inhibition of growth at 10 µM (NCI-H226) | inhibition of growth at 10 µM (NCI-H23) | inhibition of growth at 10 µM (MCF7) | inhibition of growth at 10 µM (MOLT-4) | inhibition of growth at 10 µM (A498) | inhibition of growth at 10 µM (UACC-257) | inhibition of growth at 10 µM (HOP-92) | inhibition of growth at 10 µM (SF-268) | inhibition of growth at 10 µM (SK-MEL-28) | inhibition of growth at 10 µM (SK-MEL-5) | inhibition of growth at 10 µM (KM12) | inhibition of growth at 10 µM (MDA-MB-231) | inhibition of growth at 10 µM (NCI-H460) | inhibition of growth at 10 µM (EKVX) | inhibition of growth at 10 µM (BT-549) | inhibition of growth at 10 µM (Hs-578T) | inhibition of growth at 10 µM (SW-620) | inhibition of growth at 10 µM (MDA-MB-468) | inhibition of growth at 10 µM (IGROV-1) | inhibition of growth at 10 µM (MDA-MB-435) | also measured |
| --- | --- | --- | --- | --- | --- | --- | --- | --- | --- | --- | --- | --- | --- | --- | --- | --- | --- | --- | --- | --- | --- |
| COc1cc2nc(-c3ccc(C(F)(F)F)cc3)cc(OCCN3CCOCC3)c2cc1OC | 13% | 13% | 13% | 13% | 13% | 13% | 13% | 13% | 13% | 13% | 13% | 13% | 13% | 13% | 13% | 13% | 13% | 13% | 13% | 13% | inhibition of growth at 10 µM (NCI-H522): 13%; inhibition of growth at 10 µM (PC-3): 13%; inhibition of growth at 10 µM (NCI/ADR-RES): 13%; inhibition of growth at 10 µM (COLO 205): 13%; inhibition of growth at 10 µM (SK-MEL-2): 13%; inhibition of growth at 10 µM (SF-539): 13%; inhibition of growth at 10 µM (Malme-3M): 13%; inhibition of growth at 10 µM (HOP-62): 13%; inhibition of growth at 10 µM (HL-60(TB)): 13%; inhibition of growth at 10 µM (OVCAR-4): 13%; inhibition of growth at 10 µM (NCI-H322M): 13%; inhibition of growth at 10 µM (U-251): 13%; inhibition of growth at 10 µM (SN12C): 13%; inhibition of growth at 10 µM (T47D): 13%; inhibition of growth at 10 µM (SNB-19): 13% |
| COc1cc2nc(-c3ccc(C(F)(F)F)cc3)cc(OCCN3CCCC3)c2cc1OC | 13% | 13% | 13% | 13% | 13% | 13% | 13% | 13% | 13% | 13% | 13% | 13% | 13% | 13% | 13% | 13% | 13% | 13% | 13% | 13% | inhibition of growth at 10 µM (NCI-H522): 13%; inhibition of growth at 10 µM (PC-3): 13%; inhibition of growth at 10 µM (NCI/ADR-RES): 13%; inhibition of growth at 10 µM (COLO 205): 13%; inhibition of growth at 10 µM (SK-MEL-2): 13%; inhibition of growth at 10 µM (SF-539): 13%; inhibition of growth at 10 µM (Malme-3M): 13%; inhibition of growth at 10 µM (HOP-62): 13%; inhibition of growth at 10 µM (HL-60(TB)): 13%; inhibition of growth at 10 µM (OVCAR-4): 13%; inhibition of growth at 10 µM (NCI-H322M): 13%; inhibition of growth at 10 µM (U-251): 13%; inhibition of growth at 10 µM (SN12C): 13%; inhibition of growth at 10 µM (T47D): 13%; inhibition of growth at 10 µM (SNB-19): 13% |
| COc1cc2nc(-c3ccc(Cl)cc3)cc(OCCN3CCC(O)CC3)c2cc1OC | 3% | 3% | 3% | 3% | 3% | 3% | 3% | 3% | 3% | 3% | 3% | 3% | 3% | 3% | 3% | 3% | 3% | 3% | 3% | 3% | inhibition of growth at 10 µM (NCI-H522): 3%; inhibition of growth at 10 µM (PC-3): 3%; inhibition of growth at 10 µM (NCI/ADR-RES): 3%; inhibition of growth at 10 µM (COLO 205): 3%; inhibition of growth at 10 µM (SK-MEL-2): 3%; inhibition of growth at 10 µM (SF-539): 3%; inhibition of growth at 10 µM (Malme-3M): 3%; inhibition of growth at 10 µM (HOP-62): 3%; inhibition of growth at 10 µM (HL-60(TB)): 3%; inhibition of growth at 10 µM (OVCAR-4): 3%; inhibition of growth at 10 µM (NCI-H322M): 3%; inhibition of growth at 10 µM (U-251): 3%; inhibition of growth at 10 µM (SN12C): 3%; inhibition of growth at 10 µM (T47D): 3%; inhibition of growth at 10 µM (SNB-19): 3% |
| COc1cc2nc(-c3ccsc3)cc(OCCCN3CCC(O)CC3)c2cc1OC | 32% | 32% | 32% | 32% | 32% | 32% | 32% | 32% | 32% | 32% | 32% | 32% | 32% | 32% | 32% | 32% | 32% | 32% | 32% | 32% | inhibition of growth at 10 µM (NCI-H522): 32%; inhibition of growth at 10 µM (PC-3): 32%; inhibition of growth at 10 µM (NCI/ADR-RES): 32%; inhibition of growth at 10 µM (COLO 205): 32%; inhibition of growth at 10 µM (SK-MEL-2): 32%; inhibition of growth at 10 µM (SF-539): 32%; inhibition of growth at 10 µM (Malme-3M): 32%; inhibition of growth at 10 µM (HOP-62): 32%; inhibition of growth at 10 µM (HL-60(TB)): 32%; inhibition of growth at 10 µM (OVCAR-4): 32%; inhibition of growth at 10 µM (NCI-H322M): 32%; inhibition of growth at 10 µM (U-251): 32%; inhibition of growth at 10 µM (SN12C): 32%; inhibition of growth at 10 µM (T47D): 32%; inhibition of growth at 10 µM (SNB-19): 32% |
